Data taken from ChEMBL document CHEMBL4842335, “Discovery of penipanoid C-inspired 2-(3,4,5-trimethoxybenzoyl)quinazolin-4(3H)-one derivatives as potential anticancer agents by inhibiting cell proliferation and inducing apoptosis in hepatocellular carcinoma cells” (Eur J Med Chem, 2021).
Activity calls are given as the source filed them. The rule behind the calls is not given here.

Experiments:
HepG2 [1] = experiment: Cytotoxicity against human HepG2 cells assessed as inhibition of proliferation incubated for 72 hrs by MTT assay; type: functional, cell-based; settings: HepG2, 72 h
Summary of the method: (§1)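 Cells plated at 3×10³/well, grown overnight in DMEM + 10% FBS, then exposed to compounds (DMSO stocks; 0.1% DMSO negative control) for 72 h at 37 °C. MTT (5 mg/mL in PBS, added at 10%) for 4 h, formazan dissolved in DMSO, A570 read. Inhibition = (Ac−As)/(Ac−Ab)×100; IC50 by calculator; ≥3 independent repeats.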

Bel-7402 [2] = experiment: Cytotoxicity against human Bel-7402 cells assessed as inhibition of proliferation incubated for 72 hrs by MTT assay; type: functional, cell-based; settings: Bel-7402, 72 h; summary of the method: as §1
U-251 = experiment: Cytotoxicity against human U251 cells assessed as inhibition of proliferation incubated for 72 hrs by MTT assay; type: functional, cell-based; settings: U-251, 72 h; summary of the method: as §1
Bel-7402 [3] = experiment: Inhibition of colony formation in human Bel-7402 cells at 1.6 to 3.2 uM measured after 10 days by crystal violet staining based assay relative to control; type: functional, cell-based; settings: dose 1.6-3.2 µM, time 10.0 day
Summary of the method: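 1000 cells/well seeded, attached overnight in DMEM + 10% FBS, then grown 10 days at 37 °C, 5% CO₂ with 0, 0.2, 0.4, 0.8, 1.6 or 3.2 µM. Fixed in 4% paraformaldehyde 15 min, stained 0.1% crystal violet 30 min, colonies counted; formation rate relative to solvent control.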

L02 = experiment: Cytotoxicity against human L-O2 cells assessed as inhibition of proliferation incubated for 72 hrs by MTT assay; type: cell-based; settings: L02, 72 h
[4] = Selectivity index, ratio of IC50 for human LO2 cells to IC50 for human HepG2 cells; type: toxicity; settings: LO2 cells versus HepG2 cells, read-out: Selectivity Index
HepG2 [5] = experiment: Induction of cell cycle arrest in human HepG2 cells assessed as accumulation at G1 phase at 0.8 uM incubated for 48 hrs by flow cytometry (reference value: 46.88%); type: functional
HepG2 [6] = experiment: Induction of cell cycle arrest in human HepG2 cells assessed as accumulation at S phase at 0.8 uM incubated for 48 hrs by flow cytometry (reference value: 28.23%); type: functional
Summary of the method: (§2)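 HepG2 treated 48 h with 0, 0.8 or 1.6 µM (DMSO control); phase distribution by flow cytometry using a cell cycle and apoptosis kit; mean with SD, n = 3.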

HepG2 [7] = experiment: Induction of cell cycle arrest in human HepG2 cells assessed as accumulation at S phase at 1.6 uM incubated for 48 hrs by flow cytometry (reference value: 28.23%); type: functional; summary of the method: as §2
HepG2 [8] = experiment: Induction of cell cycle arrest in human HepG2 cells assessed as accumulation at G2/M phase at 1.6 uM incubated for 48 hrs by flow cytometry (reference value: 24.89%); type: functional; summary of the method: as §2
Bel-7402 [9] = experiment: Induction of cell cycle arrest in human Bel-7402 cells assessed as accumulation at G1 phase at 0.8 uM incubated for 48 hrs by flow cytometry (reference value: 46.32%); type: functional
Bel-7402 [10] = experiment: Induction of cell cycle arrest in human Bel-7402 cells assessed as accumulation at S phase at 0.8 uM incubated for 48 hrs by flow cytometry (reference value: 28.48%); type: functional
Bel-7402 [11] = experiment: Induction of cell cycle arrest in human Bel-7402 cells assessed as accumulation at G1 phase at 1.6 uM incubated for 48 hrs by flow cytometry (reference value: 46.32%); type: functional
Bel-7402 [12] = experiment: Induction of cell cycle arrest in human Bel-7402 cells assessed as accumulation at S phase at 1.6 uM incubated for 48 hrs by flow cytometry (reference value: 28.48%); type: functional
Bel-7402 [13] = experiment: Induction of cell cycle arrest in human Bel-7402 cells assessed as accumulation at S phase at 3.2 uM incubated for 48 hrs by flow cytometry (reference value: 28.48%); type: functional
[14] = target: Mitogen-activated protein kinase; ERK1/ERK2 (Homo sapiens) (UniProt P27361+P28482); experiment: Inhibition of ERK1/2 phosphorylation in human HepG2 cells incubated for 48 hrs by Western blot analysis; type: cell-based
Sequence of Mitogen-activated protein kinase; ERK1/ERK2 (Homo sapiens) (P27361 whole entry, looked up): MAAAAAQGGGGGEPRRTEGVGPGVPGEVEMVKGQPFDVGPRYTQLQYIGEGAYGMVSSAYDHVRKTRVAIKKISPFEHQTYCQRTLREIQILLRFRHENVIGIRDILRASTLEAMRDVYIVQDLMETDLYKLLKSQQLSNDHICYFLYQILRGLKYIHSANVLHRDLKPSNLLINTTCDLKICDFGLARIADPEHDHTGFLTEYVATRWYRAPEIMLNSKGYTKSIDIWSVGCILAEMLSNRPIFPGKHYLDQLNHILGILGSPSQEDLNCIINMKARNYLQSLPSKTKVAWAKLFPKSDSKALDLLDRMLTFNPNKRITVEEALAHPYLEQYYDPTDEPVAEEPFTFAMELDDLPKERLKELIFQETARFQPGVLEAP
Sequence of Mitogen-activated protein kinase; ERK1/ERK2 (Homo sapiens) (P28482 whole entry, looked up): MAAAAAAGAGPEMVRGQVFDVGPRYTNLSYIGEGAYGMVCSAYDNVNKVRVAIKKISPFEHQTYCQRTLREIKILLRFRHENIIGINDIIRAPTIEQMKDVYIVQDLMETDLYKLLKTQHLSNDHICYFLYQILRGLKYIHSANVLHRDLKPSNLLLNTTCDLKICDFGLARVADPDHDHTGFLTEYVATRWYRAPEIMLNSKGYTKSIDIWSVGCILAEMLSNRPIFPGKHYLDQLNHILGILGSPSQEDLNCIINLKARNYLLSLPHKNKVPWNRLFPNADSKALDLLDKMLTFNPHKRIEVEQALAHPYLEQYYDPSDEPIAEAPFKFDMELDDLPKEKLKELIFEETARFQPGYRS
Summary of the method: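 HepG2 treated 48 h with 0, 1.6 or 3.2 µM; lysates run on 12.5% SDS-PAGE, PVDF transfer, primary antibodies (AKT, p-AKT, ERK1/2, p-ERK1/2; 1:1000) overnight at 4 °C, HRP secondaries 1 h, chemiluminescence. Phosphorylation quantified relative to untreated control set to 1; SD, n = 3.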

HepG2 [15] = experiment: Induction of apoptosis in human HepG2 cells assessed as live cells at 0.8 uM incubated for 48 hrs by Annexin V and dead cell assay kit (reference value: 93.90%); type: functional
Summary of the method: (§3)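 HepG2 cells were grown in DMEM and exposed to 0, 0.8, 1.6 or 3.2 µM test agent or DMSO vehicle for 48 h. Apoptosis was then read on a Muse cell analyzer using an Annexin V & Dead Cell kit, which separates live, early apoptotic, late apoptotic and dead populations. The figure legend gives n = 3 with SEM.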

HepG2 [16] = experiment: Induction of apoptosis in human HepG2 cells assessed as dead cells at 0.8 uM incubated for 48 hrs by Annexin V and dead cell assay kit (reference value: 0.55%); type: functional; summary of the method: as §3
HepG2 [17] = experiment: Induction of apoptosis in human HepG2 cells assessed as live cells at 1.6 uM incubated for 48 hrs by Annexin V and dead cell assay kit (reference value: 93.90%); type: functional; summary of the method: as §3
HepG2 [18] = experiment: Induction of apoptosis in human HepG2 cells assessed as early apoptotic cells at 1.6 uM incubated for 48 hrs by Annexin V and dead cell assay kit (reference value: 4.55%); type: functional; summary of the method: as §3
HepG2 [19] = experiment: Induction of apoptosis in human HepG2 cells assessed as live cells at 3.2 uM incubated for 48 hrs by Annexin V and dead cell assay kit (reference value: 93.90%); type: functional; summary of the method: as §3
HepG2 [20] = experiment: Induction of apoptosis in human HepG2 cells assessed as early apoptotic cells at 3.2 uM incubated for 48 hrs by Annexin V and dead cell assay kit (reference value: 4.55%); type: functional; summary of the method: as §3
HepG2 [21] = experiment: Induction of apoptosis in human HepG2 cells assessed as dead cells at 3.2 uM incubated for 48 hrs by Annexin V and dead cell assay kit (reference value: 0.55%); type: functional; summary of the method: as §3
HepG2 [22] = experiment: Induction of reactive oxygen species generation in human HepG2 cells incubated for 48 hrs by DCFH-DA based fluorescent microscopy; type: functional, cell-based; settings: dose 1.6-3.2 µM
Summary of the method: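 HepG2 cultured 48 h with 0, 0.8, 1.6 or 3.2 µM, washed, loaded with […] DCFH-DA for 20 min at 37 °C in the dark; fluorescence viewed by microscopy.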

[23] = Toxicity in BALB/c mouse xenografted with human HepG2 cells at 4 to 8 mg/kg, ip relative to control; type: organism-based; settings: in vivo, dose 4-8 mg/kg
Summary of the method: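 Female BALB/c nude mice (14–17 g) carrying s.c. HepG2 xenografts (100–200 mm³), 5 per group. Dosed i.p. daily for 20 days at 4 or 8 mg/kg in 15% N-methylpyrrolidone/25% Solutol HS-15/60% saline, with vehicle controls. Body weight tracked over the treatment.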

HepG2 [24] = experiment: Induction of apoptosis in human HepG2 cells assessed as increase in cleaved PARP level at 1.6 to 3.2 uM after 48 hrs by Western blot analysis; settings: dose 1.6-3.2 µM

## COc1cc(C(=O)c2nc3ccccc3c(=O)[nH]2)cc(OC)c1OC
HepG2 [1]
  IC50: 1.22 µM
Bel-7402 [2]
  IC50: 1.71 µM
U-251
  IC50: 5.48 µM
Bel-7402 [3]
  Activity: Active
L02
  IC50: 6.01 µM
[4]
  selectivity ratio: 4.9
HepG2 [5]
  Activity: 37.84%
HepG2 [6]
  Activity: 33.43%
HepG2 [7]
  Activity: 35.65%
HepG2 [8]
  Activity: 35.18%
Bel-7402 [9]
  Activity: 39.2%
Bel-7402 [10]
  Activity: 33.11%
Bel-7402 [11]
  Activity: 33.07%
Bel-7402 [12]
  Activity: 34.5%
Bel-7402 [13]
  Activity: 32.14%
[14]
  inhibition: Dose-Dependent Effect
HepG2 [15]
  Activity: 91.75%
HepG2 [16]
  Activity: 0.45%
HepG2 [17]
  Activity: 80.65%
HepG2 [18]
  Activity: 11.7%
HepG2 [19]
  Activity: 53.2%
HepG2 [20]
  Activity: 22.1%
HepG2 [21]
  Activity: 0.55%
HepG2 [22]
  Activity: Active
[23]
  Activity: Non-Toxic
HepG2 [24]
  Activity: Active
